Reference: ChEMBL document CHEMBL1157983, “Novel labdane diterpenes from the insecticidal plant hyptis spicigera1” (1999)
In brackets after ≈: the same amount, converted by molar mass. Activity calls are given as the source filed them. The calls are words filed in the database; no cut-off is given here.

Tests used:
[1] = tested on: KB; assay: Cytotoxicity against human KB cells up to 20 ug/mL after 72 hrs by SRB assay; assay type: functional, cell-based
Procedure, shortened: (§1)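 KB (nasopharyngeal) and HCT-15 (colon) lines kept in RPMI 1640 with 10% FBS at 37 °C, 5% CO2. Log-phase cells were exposed in triplicate to 0.16-20 µg/mL of sample for 72 h. Cell density was read by sulforhodamine staining. ED50 (50% growth inhibition versus control) was estimated from a semilog plot of concentration against percent viable cells. Ellipticine served as positive control.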

[2] = tested on: HCT-15; assay: Cytotoxicity against human HCT-15 cells at 20 ug/mL after 72 hrs by SRB assay; assay type: functional, cell-based
[3] = tested on: Ostrinia nubilalis; assay: Insecticidal activity against Ostrinia nubilalis larvae after 4 to 6 days; assay type: functional, organism-based
Procedure, shortened: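 Samples were dissolved in 95% EtOH and mixed into agar-based meridic diet at final 5, 50 and 100 ppm. European corn borer larvae were reared on it at 25 °C, about 80% RH, with a 16:8 light:dark cycle. Mortality and larval weight were recorded every 4-6 days over the growth period. ANOVA with Tukey's multiple range test.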

[4] = tested on: KB; assay: Cytotoxicity against human KB cells after 72 hrs by SRB assay; assay type: functional; details: read-out: ED50 (the source's name); procedure, shortened: as §1
[5] = tested on: HCT-15; assay: Cytotoxicity against human HCT-15 cells after 72 hrs by SRB assay; assay type: functional; details: HCT-15, 72 h, read-out: ED50 (the source's name); procedure, shortened: as §1

SMILES	Activity [1]	Activity [2]	Activity [3]	EC50 [4] [µg/mL]	EC50 [5] [µg/mL]
C=C1[C@H](O)C[C@H]2[C@@](C)(COC(C)=O)C[C@H](O)C[C@]2(C)[C@H]1CC/C(C)=C\COC(C)=O	inactive	inactive	Active		
C=C1[C@H](O)C[C@@H]2[C@](C)(CO)C[C@@H](O)C[C@@]2(C)[C@H]1CC/C(C)=C\CO	inactive	inactive			
C=C1[C@H](O)C[C@H]2[C@@](C)(COC(C)=O)C[C@H](O)C[C@]2(C)[C@H]1CC/C(C)=C\CO				19.4 (≈ 51 µM)	8.7 (≈ 22.9 µM)
C=C1[C@H](O)C[C@H]2[C@@](C)(COC(C)=O)C[C@H](O)C[C@]2(C)[C@H]1CC/C(C)=C\C=O				11 (≈ 29.1 µM)	11 (≈ 29.1 µM)
Cc1c2ccncc2c(C)c2c1[nH]c1ccccc12 [ELLIPTECINE]				0.1 (≈ 0.406 µM)	0.17 (≈ 0.69 µM)
C=C1[C@H](O)C[C@H]2[C@@](C)(COC(C)=O)CC(=O)C[C@]2(C)[C@H]1CC/C(C)=C\CO				11 (≈ 29.1 µM)	11 (≈ 29.1 µM)
C=C1[C@H](OC(C)=O)C[C@H]2[C@@](C)(COC(C)=O)C[C@H](O)C[C@]2(C)[C@H]1CC/C(C)=C\COC(C)=O	inactive	inactive			
C=C1[C@H](O)C[C@H]2[C@@](C)(COC(C)=O)C[C@H](O)C[C@]2(C)[C@H]1CCC(C)=O	inactive	inactive			
